Compound activity (PubChem BioAssay)
Compounds with a hit are over-represented: about 1.9% of the library has one in this group of screens.
M5 PAM: potentiates acetylcholine response at human M5 receptor. 360,000 tested, 0.3% active. P08912. CHO-K1 hM5, Fluo-8 calcium, ACh EC20 PAM; 0% = ACh EC20, 100% = ACh EC100. activation, % at 3 µM. AID 624038;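 active = activation above the run cutoff, the mean activation of all test compounds plus 3 SD, cut at about 18% in these data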
Target sequence (P08912 whole entry, looked up): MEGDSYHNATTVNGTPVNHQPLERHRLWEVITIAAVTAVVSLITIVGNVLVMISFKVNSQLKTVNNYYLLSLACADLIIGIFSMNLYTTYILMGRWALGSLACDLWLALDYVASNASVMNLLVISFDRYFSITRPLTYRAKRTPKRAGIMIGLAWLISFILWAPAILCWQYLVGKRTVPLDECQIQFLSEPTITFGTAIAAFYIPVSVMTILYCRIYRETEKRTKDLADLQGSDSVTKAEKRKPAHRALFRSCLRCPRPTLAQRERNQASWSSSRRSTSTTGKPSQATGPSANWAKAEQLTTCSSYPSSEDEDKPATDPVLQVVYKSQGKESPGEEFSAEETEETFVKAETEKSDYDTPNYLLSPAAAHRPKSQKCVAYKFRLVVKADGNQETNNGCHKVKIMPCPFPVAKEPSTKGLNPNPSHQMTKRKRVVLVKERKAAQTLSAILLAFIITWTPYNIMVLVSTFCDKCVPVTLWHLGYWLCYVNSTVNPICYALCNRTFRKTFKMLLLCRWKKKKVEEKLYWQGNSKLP
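system = human M5 receptor in CHO-K1 cells | compound = one concentration, 3 µM final (nominal) | schedule = Post-acetylcholine fluorescence recording 140 s | signal = Fluo-8 calcium dye fluorescence, kinetic read | benchmarks = low control EC20 acetylcholine (0%), high control EC100 acetylcholine (100%) | repeats = singlicate, one well per test compound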
CHRM4 PAM: positive allosteric modulators of human muscarinic M4 receptor | AID 624126 | activation, % at 3 µM | CHO-K1 hM4/Gqi5, Fluo-8 calcium fluorescence, ACh EC20; 0% = ACh EC20, 100% = maximal ACh | 360,000 tested, 0.4% active | P08173;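 active = activation above its plate's cutoff, the mean activation of sample wells plus 3 SD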
M4 ag: agonists of human muscarinic M4 receptor (CHRM4); P08173; CHO-K1 hM4/Gqi5, Fluo-8 calcium fluorescence; vehicle 0%, full acetylcholine response 100%; activation, % at 3 µM; 360,000 tested, 0.14% active; AID 624127;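 active = activation above the run mean over all test wells plus 3 SD, cut at about 32% in these data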;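 note: peak over basal fluorescence ratio per well then scaled between controls; 0% = DMSO wells and 100% = acetylcholine at EC100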
M5 antag: antagonists of human muscarinic M5 receptor (CHRM5). P08912. CHO-hM5 cells, Fluo-8 calcium fluorescence, ACh EC80. inhibition, % at 3 µM. 360,000 tested, 0.59% active;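 active = inhibition above a per-plate cutoff, the mean of that plate's test compounds plus 3 SD, cut at about 27% in these data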;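 note: 0% = acetylcholine EC80 with DMSO and 100% = DMSO without agonist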
M4 antag: CHRM4 antagonism in calcium assay; P08173; CHO-hM4 cells, ACh EC80, Fluo-8 calcium fluorescence; inhibition, % at 3 µM; 360,000 tested, 0.73% active; AID 624125;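 active = inhibition above its plate's cutoff, the mean inhibition of sample wells plus 3 SD, cut at about 27% in these data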;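 note: 0% = acetylcholine EC80 with DMSO and 100% = DMSO without agonist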
M5 ag: CHRM5 agonism in calcium assay; P08912; CHO-K1 hM5 cells, Fluo-8 calcium fluorescence; 0% DMSO wells, 100% maximal acetylcholine response; activation, % at 3 µM; 360,000 tested, 0.19% active;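 active = activation above the run's mean over test compounds plus 3 SD, cut at about 23% in these data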;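 note: signal is peak over basal fluorescence ratio across the kinetic read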
Active calls of the source: *.

SMILES	M5 PAM	CHRM4 PAM	M4 ag	M5 antag	M4 antag	M5 ag
S=c1[nH]nc2n1CCCN2	17.0	7.2	0.5	-1.1	0.5	0.2
Cn1c(C(=O)NC2CC2)cc2c(=O)n(C)c3ccccc3c21	-4.1	30.6*	25.1	0.7	4.7	1.4
O=C1CCC(=O)N1N1C(=O)C2C3c4ccccc4C(c4ccccc43)C2C1=O (stereo not drawn)	22.4*	8.7	0.8	-4.3	2.6	1.2
OCC1(Cc2ccccc2)CCN(CCCC2CCCC2)CC1	-17.4	-55.5	7.9	7.4	49.1*	-16.9
NC(=O)c1nsc(C(=O)N(c2ccc3c(c2)OCO3)C(C(=O)NCC2CCCO2)c2ccc(F)cc2)c1N (stereo not drawn)	18.8*	23.5*	15.1	22.2	20.1	0.9
CC(=O)c1ccc(N2CCN(C(=S)NCc3ccco3)CC2)cc1	-4.8	-2.5	5.8	13.3	-7.6	-1.3
COc1cccc(-c2nc(C#N)c(N3CCN(C(=O)c4ccco4)CC3)o2)c1	4.9	21.6*	0.6	-8.1	2.7	-3.0
O=Cc1ccccc1Oc1ccccc1	4.5	0.8	0.2	-1.2	1.0	1.5
O=C(NCc1ccc(F)cc1)NC(=O)c1ccc(Cl)cc1	-2.7	5.6	0.8	6.9	4.8	-4.0
Cc1nc(-c2ccc(S(=O)(=O)Nc3ccc(S(N)(=O)=O)cc3)cc2)co1	20.8*	13.6*	0.6	-16.1	-7.8	-1.2
COC(=O)C1=C(CS(=O)(=O)c2ccc(Cl)cc2)NC(=O)NC1c1ccc(O)cc1 (stereo not drawn)	-4.2	-0.9	0.3	11.8	-5.4	-5.2
COc1cccc(CN(C)C(=O)c2cc(-c3ccc(OC)c(OC)c3)nc3ccccc23)c1	-13.1	-7.6	12.3	28.1*	30.0*	-2.9
CC(O)(C#CCN1CCOCC1)c1ccccc1 (stereo not drawn)	0.5	-1.9	-0.2	8.4	6.2	-2.3
CCC(=O)Nc1ccc(NC(=S)NC(=O)/C=C/c2ccco2)cc1	-2.3	7.2	2.0	8.1	-9.4	-2.2
CCCCN(C(=O)C1CCCC1)C1CCS(=O)(=O)C1 (stereo not drawn)	7.4	6.8	0.1	9.1	-18.7	-1.1
Fc1cccc(F)c1/C=N/NC(=S)Nc1cccnc1	-2.6	-3.4	0.4	5.7	11.3	-3.0
COc1ccc(OC)c2[nH]c(=O)c(CCNC(=O)c3ccc(S(=O)(=O)N(C)C)cc3)cc12	2.7	27.8*	3.6	15.6	10.6	1.6
CC(=O)c1ccc(NC(=O)Nc2cccc(Cl)c2)cc1	-20.8	-8.0	14.8	27.9*	12.3	8.3
COC(=O)c1ccc(NC(=S)NC2CCCCC2C)cc1 (stereo not drawn)	-19.5	-9.1	12.4	28.8*	-4.9	8.3
O=C(CC1SCCNC1=O)Nc1cccc(C(F)(F)F)c1 (stereo not drawn)	1.7	32.4*	2.9	-1.8	-5.0	0.0
CC(C)(C)c1ccc(C(=O)NC(=S)NNC(=O)c2cccs2)cc1	-21.6	-19.0	108.9*	21.0	13.7	46.0*
CN(CCc1ccccn1)C(=O)CCNC(=O)Cn1cnc2ccccc2c1=O	1.5	19.0*	2.2	5.7	-13.5	1.7
O=c1c2cc(-c3ccccc3)sc2nc2n1N=C(c1ccccc1)CS2	1.4	-4.1	0.3	4.7	3.2	1.1
O=C(NC(NC(=S)Nc1ccc(Cl)cc1)C(Cl)(Cl)Cl)c1ccco1 (stereo not drawn)	-16.2	-1.3	12.0	19.7	0.4	8.5
CC1CCc2c(sc(/N=C/N(C)C)c2C#N)C1 (stereo not drawn)	20.3*	2.5	-0.1	-10.2	-3.3	-5.6
SMILES	M5 PAM	CHRM4 PAM	M4 ag	M5 antag	M4 antag	M5 ag
Cc1cccc(-n2c(-c3ccncc3)n[nH]c2=S)c1	3.0	17.0*	0.2	-3.8	-4.7	-0.5
CN(c1ccccc1)S(=O)(=O)c1cccc(C(=O)NCC(=O)Nc2ccc(F)c(F)c2F)c1	-11.2	-3.7	15.2	0.9	-10.2	1.2
O=S(=O)(NC1=NCCCCC1)c1ccc(Cl)cc1Cl	3.5	6.5	0.7	2.1	-0.3	-0.7
CCOC(=O)Cn1c(C)c(Br)c(=O)c2cccc(C)c21	0.4	2.5	-0.7	-2.8	-0.5	-4.5
CCOc1ccc(NC(=O)Nc2ccc3nsnc3c2)cc1	-22.9	-11.5	17.4	32.6*	1.6	5.5
CCCCNC(=O)c1nc(-c2ccncc2)oc1-c1ccc(OC(F)(F)F)cc1	-1.3	1.7	4.7	4.3	-11.8	-0.7
CCS(=O)(=O)c1ccc(O)c(NC(=O)CCCC(=O)O)c1	2.1	-2.5	0.4	-1.1	11.7	2.1
CCCCNC(=O)C1c2ccccc2OCC(=O)N1CC(F)(F)F (stereo not drawn)	-1.3	9.8	1.2	-2.6	-10.0	-0.8
COc1ccc([C@H]2CC(=O)C=C(c3ccc(OC(F)(F)F)cc3)C2)cc1	-9.7	9.1	0.2	11.2	-3.7	0.3
O=C(Cc1ccc(F)cc1)Nc1ccc(Cl)cn1	49.1*	14.8*	5.3	30.2*	16.9	0.1
O=C(NCc1cccnc1)c1cc(-c2cccs2)on1	0.2	14.8	0.0	-1.9	-0.8	1.1
CN(Cc1nc2ccccc2[nH]1)C(=O)C1CCC(=O)N(C2CCCC2)C1 (stereo not drawn)	5.0	5.0	0.3	-5.2	-2.2	-2.8
CCN1CCN(CC(=O)Nc2ccc3c(c2)OCO3)C(=O)C1=O	-2.0	5.7	1.7	-1.1	-36.3	-1.4
S=C(Nc1ccc(Cl)c(Cl)c1)NC1CCN(Cc2ccccc2)CC1	-14.3	3.3	46.0*	33.4*	37.6*	18.7
COc1ccc(-c2cc(C(=O)OCC(=O)c3cccc([N+](=O)[O-])c3)c3cc(C)ccc3n2)cc1	17.1	23.0*	2.8	13.3	-7.9	4.2
COc1cc(NC(=O)COC(=O)CC(C)(C)C)c(C)cc1[N+](=O)[O-]	-6.8	-0.2	0.9	15.1	1.9	-1.6
OC[C@H]1O[C@@H](c2nc(-c3ccc4[nH]ccc4c3)no2)[C@H](O)[C@@H](O)[C@H]1O	3.4	16.3*	0.6	-1.8	-3.6	-0.6
CCc1ccccc1NC(=S)N(Cc1cccc(C)c1)c1cccnc1	-1.6	-3.6	0.7	18.2	0.3	-17.0
CC(C)CNC(=O)C1(C)CCCCCN1C(=O)c1csnn1 (stereo not drawn)	1.7	18.8*	0.7	3.9	-18.1	-0.2
